PLC-beta3 inh: PLC-beta3 (human) inhibition, primary screen; inhibition, % at 12.2 µM; AID 720704; 370,000 tested, 0.18% active; Purified PLC-beta3, fluorogenic substrate, fluorescence
NTR1 agonist: NTR1 (human) agonism | NTR1-U2OS beta-arrestin-GFP spot imaging, agonist mode | activation, % at 20 µM | 330,000 tested, 0.17% active | AID 493036;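 active = activation at or above 40% of the spot to cytoplasm intensity ratio, with at least 20 cells analyzed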
Target sequence (P30989 whole entry, looked up): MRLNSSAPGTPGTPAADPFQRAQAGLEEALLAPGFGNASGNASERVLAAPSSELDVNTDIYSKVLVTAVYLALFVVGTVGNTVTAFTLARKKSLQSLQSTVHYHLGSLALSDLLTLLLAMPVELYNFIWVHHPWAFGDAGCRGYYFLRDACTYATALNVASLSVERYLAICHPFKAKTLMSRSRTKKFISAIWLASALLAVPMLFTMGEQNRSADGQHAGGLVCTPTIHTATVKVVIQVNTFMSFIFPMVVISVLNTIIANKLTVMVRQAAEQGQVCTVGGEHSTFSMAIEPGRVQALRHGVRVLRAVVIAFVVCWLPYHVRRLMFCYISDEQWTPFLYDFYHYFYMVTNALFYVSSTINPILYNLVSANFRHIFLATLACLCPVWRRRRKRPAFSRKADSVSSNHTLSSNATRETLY
Arr AP2 block: inhibitors of human beta-arrestin and AP2 interaction | FITC-arrestin peptide / GST-AP2 beads, flow cytometry; AP2 beta2 appendage carries R879A mutation | inhibition, % at 10 µM | 340,000 tested, 0.31% active | AID 504490;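 active = inhibition above a set limit, near 3 SD of compounds lacking own fluorescence, cut at about 54% in these data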
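Material – GST-tagged AP2 beta2-adaptin appendage (R879A) on 4 µm glutathione beads · Probe or stimulus – fluorescein-tagged arrestin peptide at 50 nM final · Timing – 12 min plus 1 h, RT · Detection – bead flow cytometry, FITC channel · Read-out basis – inhibition as reduced fluorescein signal on beads, percent · Medium – PBS plus Tween 20 (0.05%) and BSA (0.1%)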
PLC-gamma1 inh: PLC-gamma1 (human) inhibition, primary screen. P19174. purified PLC-gamma1, fluorogenic substrate, fluorescence. inhibition, % at 12.2 µM. 370,000 tested, 0.84% active; in the data active = inhibition above about 9.5%
PLCg1 ctr: PLC-gamma1 inhibition, counter-screen for PLC-beta3 hits | inhibition, % at 12.3 µM | AID 743258 | shares compounds with PLC-gamma1 inh | 3,300 tested, 3.1% active | purified PLC-gamma1, fluorogenic substrate, fluorescence; in the data active = inhibition above about 9.5%
PLCb3 confirm: confirmation of human PLC-beta3 inhibitors | 3,300 tested, 1% active | purified PLC-beta3, fluorogenic substrate fluorescence | shares compounds with PLC-gamma1 inh | inhibition, % at 12.3 µM
Numbers stand for hits; n = inactive; x = no result given. Rows were chosen to be rich in hits. Some 1.3% of all compounds tested hit in one or more screens of this group. Cut-off read from the data, not from the text of the source, unless noted: active = inhibition above about 11%; inactive = the rest.

SMILES	PLC-beta3 inh	NTR1 agonist	Arr AP2 block	PLC-gamma1 inh	PLCg1 ctr	PLCb3 confirm
COc1ccc(N2C(=S)N=C(Nc3ccccc3)C23CCCCC3)cc1	n	n	n	15	n	n
CCCC(=O)NC(c1ccco1)c1cc([N+](=O)[O-])c2cccnc2c1O (stereo not drawn)	n	n	n	14	n	n
COC(=O)c1cc(C)nc2c1C(=O)C(=O)C=C2N1CCOCC1	n	n	n	14	49	11
S=C(NCCN1CCCCC1)Nc1ccccc1	n	n	n	10	n	n
O=C(NCC(c1ccccc1)c1ccccc1)[C@H](Cc1c[nH]c2ccccc12)NC1(C(=O)NC2CCCCC2)CCC1	n	x	x	10	n	n
Cc1ccc(OCCC(=O)OCC(=O)Nc2ccc3c(c2)OCO3)cc1	n	n	n	n	x	x
CSc1ccc(C=NNC(=O)c2cc(-c3ccc(Cl)cc3)n[nH]2)cc1	n	x	x	n	x	x
Cc1cc(Oc2ccc([N+](=O)[O-])cc2)nc(N2CCOCC2)n1	n	n	n	12	n	n
CCn1cc(C(=O)N2CCc3ccccc32)c(=O)c2cc(S(=O)(=O)N(C)C3CCCCC3)ccc21	n	n	n	10	n	n
COCCCNC(=O)CCc1nc(-c2ccccc2Cl)no1	n	n	n	11	n	n
COC(=O)C[C@@H]1CC[C@@H]2[C@H](COc3ccc(NC(=O)c4cccc(OC)c4)cc3C(=O)N2C)O1	n	x	x	n	x	x
CC1=C(c2ccccc2)C(O)(c2ccccc2)C(C)C1=O (stereo not drawn)	n	x	n	14.1	n	n
O=[N+]([O-])c1ccc(F)c(CN2CCN(c3ncc(Cc4ccccc4)cn3)CC2)c1	n	x	x	n	x	x
CCCCn1c(N)c(N(CC)C(=O)c2ccccc2F)c(=O)[nH]c1=O	n	n	n	12	n	n
Cc1ccc(C(=O)N2CCC(Oc3cccnc3)CC2)cc1	n	x	x	n	x	x
Cc1cc(SCC(=O)N2CCCC2=O)nc2ccccc12	n	n	n	12	n	n
Cc1ccccc1Cn1cc(CN2[C@H](C)COc3cc(Br)ccc3S2(=O)=O)nn1	n	x	x	n	x	x
CCn1c(SCC(N)=O)nnc1-c1ccc(OC)c(OC)c1	n	n	n	12.8	n	n
COc1ccc(C(=O)NCCNC(C)=O)cc1S(=O)(=O)NCc1ccc(Cl)cc1	n	n	n	n	x	x
O=C(c1ccc2snnc2c1)N1CCN(c2ccccn2)CC1	n	n	n	15	n	n
C/C(=N\N=C1\NC(=O)CS1)c1cccs1	n	n	n	13	n	n
CCOC(=O)N1CCN(C(=O)C[C@H]2C[C@@]3(C(=O)OC)C(=C[C@H](C(C)(C)C)O[C@@H]3C)N(Cc3ccc4c(c3)OCO4)C2=O)CC1	n	x	x	n	x	x
O=C1C=C[C@H]2CC[C@@H](O)[C@@H]1[C@@H]2Sc1ccccc1	n	x	x	10.3	n	n
COc1ccc(C(=O)NN=C(Cc2ccccc2)Cc2ccccc2)cc1OC	n	n	n	11	n	n
CC(C)(C)N(NC(=O)Nc1ccc(Cl)cc1)C(=O)c1ccccc1	n	n	n	n	x	x
SMILES	PLC-beta3 inh	NTR1 agonist	Arr AP2 block	PLC-gamma1 inh	PLCg1 ctr	PLCb3 confirm
CC(C)(C)OC(=O)N1CCN(C(=O)c2[nH]cnc2C(=O)N[C@@H](Cc2ccccc2)C(=O)OCc2ccccc2)CC1	n	n	n	n	x	x
CC(=C/C(=O)O)/C(=C/c1ccccc1)C(=O)O	n	n	n	10	n	n
CC(=O)Nc1ccc(S(=O)(=O)N/N=C/c2ccc(C)s2)cc1	12	n	n	n	n	n
COc1ccc2c(c1)CCCC21NC(=O)N(CC(=O)N2CC(C)OC(C)C2)C1=O (stereo not drawn)	n	n	n	12.5	n	n
O=C(Oc1ccc([N+](=O)[O-])cc1)C1CC(=O)N(c2ccc3c(c2)OCCO3)C1 (stereo not drawn)	n	n	n	13	n	n
O=C(NCCc1c[nH]c2ccccc12)OCc1cn(-c2ccccc2Cl)nn1	n	x	x	n	x	x
C/C=C/c1ccc([C@@H]2[C@H](CO)N(S(C)(=O)=O)[C@H]2CN(C)C(=O)CC)cc1	n	x	x	n	x	x
CCN(CC)CC(O)Cn1c2ccccc2c2ccccc21 (stereo not drawn)	n	n	n	12	n	n
Cc1n[nH]c(=S)c2nn(-c3cccc(Cl)c3)c(C)c12	n	x	x	n	x	x
Cc1nn(CCOc2ccccc2)c(=O)n1-c1ccc(F)cc1	n	n	n	11	n	n
O=C(c1cc2ccccc2oc1=O)N1CCCC1	n	n	n	14.6	n	n
CCOc1cc(C)c(Cl)cc1S(=O)(=O)NC1CC(C)(C)NC(C)(C)C1	n	n	n	10.3	n	n
O=C(/C=C/c1cccc([N+](=O)[O-])c1)N1CC[C@@]2(O)CCCC[C@H]2C1	n	n	n	10	n	n
Cc1ccc(C)c(NC2=NS(=O)(=O)c3ccccc32)c1	n	n	n	11	n	n
Cc1cccc(CCNC(=O)c2ccc3c(c2)ncn3C2CCCCC2)c1	n	x	x	n	x	x
CC(C)N(C(=O)[C@H]1CC(CC(=O)NCc2ccco2)C(=O)N2CCc3c([nH]c4ccccc34)[C@]12C)C(C)C (stereo partly drawn)	n	n	n	n	x	x
Cc1ccc(S(=O)(=O)N2CCCCC2C(=O)N2CCN(Cc3ccccc3)CC2)cc1 (stereo not drawn)	n	n	n	12.1	n	n
CCCC(O)(c1ccc(OC)cc1)C(CN1CCOCC1)c1ccc(Cl)cc1 (stereo not drawn)	n	n	n	11	n	n
O=S(=O)(CS(=O)(=O)c1ccc(Br)cc1)c1ccc(Br)cc1	n	x	x	27	21	n
COc1cc(/C=C/c2ccc3cccc([N+](=O)[O-])c3n2)ccc1OCC(=O)O	n	n	n	n	x	x
COCCn1c(SCC(=O)Nc2cccc(OC)c2)nnc1-c1ccccc1	n	n	n	n	x	x
COc1ccc(CNC(=O)CCNS(=O)(=O)c2ccc3[nH]c(=O)oc3c2)cc1	n	x	x	n	x	x
CCN1C(=O)/C(=C/C=C2/Sc3ccc4ccccc4c3N2CCO)SC1=S	n	n	n	n	x	x
C=CCn1c(COc2ccc(Cl)cc2)nnc1SCC(=O)c1ccc(-c2ccccc2)cc1	n	x	x	n	x	x
COC(=O)c1ccc(C(=O)NN)cc1	n	n	n	n	x	x
SMILES	PLC-beta3 inh	NTR1 agonist	Arr AP2 block	PLC-gamma1 inh	PLCg1 ctr	PLCb3 confirm
Cc1cccnc1NC(=O)Nc1cccc(C(F)(F)F)c1	n	n	n	10	n	n
CN1CCC(N[C@@H](Cc2ccccc2)C(=O)NCC(c2ccccc2)c2ccccc2)(C(=O)NC2CCCCC2)CC1	n	x	x	12	n	n
Cc1ccc(S(=O)(=O)N2CCCC2C(=O)NC2CCCCC2)cc1 (stereo not drawn)	n	n	n	11.5	n	n
COCCn1c(SCC(=O)N2CCCc3ccccc32)nc2ccccc2c1=O	n	n	n	n	x	x
CC(C)C[C@H](NC1(C(=O)NCCc2c[nH]c3ccccc23)CCC1)C(=O)NCCCc1ccccc1	n	x	x	13	n	n
O=C(O)/C=C/C(=O)Nc1ccc(Oc2ccccc2)cc1	n	n	n	n	x	x
O=[N+]([O-])c1c(NCCCO)cc(Sc2ccc(Cl)cc2)c2nonc12	n	x	n	n	x	x

Bioassay records: PubChem BioAssay, several laboratories
